Activity calls are given as the source filed them. The calls are words filed in the database; no cut-off is given here.
How the values were obtained:
[1] = test system: Protein cereblon/Epidermal growth factor receptor (Homo sapiens), P00533+Q96SW2 [UNDEFINED MUTATION]; experiment: Protac activity at CRBN/EGFR exon 19 deletion mutant in human HCC827 cells assessed as induction of EGFR degradation at up to 1 uM treated 8 hrs post serum starvation measured after 16 hrs by Western blot analysis; type: cell-based
[2] = molecular target: Epidermal growth factor receptor (Homo sapiens, UniProt P00533, L858R); parameters: species or system Hofmanni bacterium
[3] = test system: NCI-H3255; experiment: Antiproliferative activity against human H3255 cells measured after 3 days by CCK8 assay; type: functional, cell-based
Summary of the method: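 H3255 cells seeded 4000/well the night before, then exposed to serial dilutions for 3 days. Growth read by Cell Counting Kit-8; three independent experiments. IC50 from nonlinear regression (log inhibitor vs response, variable slope).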

[4] = molecular target: T1, Epidermal growth factor receptor (Homo sapiens, UniProt P00533); experiment: Binding affinity to human wild-type partial length EGFR (R669 to V1011 residues) expressed in bacterial expression system by kinomescan assay
[5] = test system: von Hippel-Lindau disease tumor suppressor/Epidermal growth factor receptor (Homo sapiens), P00533+P40337 [UNDEFINED MUTATION]; experiment: Protac activity at VHL/EGFR exon 19 deletion mutant in human HCC827 cells assessed as induction of EGFR degradation at up to 1 uM treated 8 hrs post serum starvation measured after 16 hrs by Western blot analysis; type: cell-based
Summary of the method: (§1)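 Cultured to 80% confluence in RPMI/1640 with 20% FBS at 37 °C and 5% CO2, then switched to serum-free medium for 8 h. Degraders were added over a concentration range up to 10 μM for 16 h, with gefitinib at 1 μM as reference. Lysates in Laemmli buffer were immunoblotted for EGFR, p-EGFR and p-AKT. DC50 came from band quantification by nonlinear regression (variable slope).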

[6] = molecular target: von Hippel-Lindau disease tumor suppressor/Epidermal growth factor receptor (Homo sapiens, UniProt P00533+P40337, L858R)
[7] = Toxicity in Swiss albino mouse assessed as clinical changes at 50 mg/kg, ip; type: organism-based; details: in vivo
[8] = test system: HCC827; experiment: Down regulation of NGDN expression in human HCC827 cells at 100 nM measured after 16 hrs by LC-MS analysis; type: functional, cell-based
Summary of the method: (§2)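 HCC-827 cells serum-starved 8 h, then treated at 100 nM for 16 h. Collected for label-free quantitative LC–MS proteomics; LFQ intensity compared between treated and control groups; three independent experiments.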

[9] = test system: HCC827; experiment: Up regulation of DAD1 expression in human HCC827 cells at 100 nM measured after 16 hrs by LC-MS analysis; type: functional, cell-based; summary of the method: as §2
[10] = test system: NCI-H3255; experiment: Effect on AKT level in human H3255 cells up to 10 uM treated 8 hrs post serum starvation measured after 16 hrs by Western blot analysis; type: ADME, cell-based; details: nci-h3255, 16 h
[11] = test system: HCC827; experiment: Up regulation of BIN1 expression in human HCC827 cells at 100 nM measured after 16 hrs by LC-MS analysis; type: functional, cell-based; summary of the method: as §2
[12] = test system: HCC827; experiment: Effect on AKT level in human HCC827 cells up to 10 uM treated 8 hrs post serum starvation measured after 16 hrs by Western blot analysis; type: ADME, cell-based; details: hcc827, 16 h
[13] = molecular target: T1, Epidermal growth factor receptor; experiment: Induction of wild-type EGFR degradation in human H1299 cells at up to 10 uM treated 8 hrs post serum starvation measured after 16 hrs by Western blot analysis; type: cell-based
[14] = Cmax in Swiss albino mouse at 50 mg/kg, ip measured after 8 hrs; type: ADME, organism-based; parameters: dose 50 mg/kg, route intraperitoneal; details: in vivo
[15] = test system: HCC827; experiment: Down regulation of TXNIP expression in human HCC827 cells at 100 nM measured after 16 hrs by LC-MS analysis; type: functional, cell-based; summary of the method: as §2
[16] = test system: HCC827; experiment: Up regulation of RRM2 expression in human HCC827 cells at 100 nM measured after 16 hrs by LC-MS analysis; type: functional, cell-based; summary of the method: as §2
[17] = molecular target: T1, Epidermal growth factor receptor; experiment: Induction of wild-type EGFR degradation in human OVCAR8 cells at up to 10 uM treated 8 hrs post serum starvation measured after 16 hrs by Western blot analysis; type: cell-based
[18] = test system: HCC827; experiment: Up regulation of SEC61G expression in human HCC827 cells at 100 nM measured after 16 hrs by LC-MS analysis; type: functional, cell-based; summary of the method: as §2
[19] = molecular target: von Hippel-Lindau disease tumor suppressor/Epidermal growth factor receptor (Homo sapiens, UniProt P00533+P40337); experiment: Protac activity at VHL/EGFR exon 19 deletion mutant in human HCC827 cells assessed as induction of EGFR degradation treated 8 hrs post serum starvation measured after 16 hrs by Western blot analysis
[20] = Cmax in Swiss albino mouse at 50 mg/kg, ip measured after 24 hrs; type: ADME, organism-based; parameters: dose 50 mg/kg, route intraperitoneal; details: in vivo
[21] = test system: HCC827; experiment: Up regulation of HMGCS1 expression in human HCC827 cells at 100 nM measured after 16 hrs by LC-MS analysis; type: functional, cell-based; summary of the method: as §2
[22] = test system: Epidermal growth factor receptor (Homo sapiens), P00533 [L858R]; experiment: Induction of EGFR L858R degradation in human H3255 cells up to 100 nM treated 8 hrs post serum starvation measured after 16 hrs by Western blot analysis; type: cell-based
[23] = test system: Epidermal growth factor receptor (Homo sapiens), P00533 [UNDEFINED MUTATION]; experiment: Induction of EGFR exon 19 deletion mutant degradation in human HCC827 cells assessed as reduction in EGFR autophosphorylation up to 100 nM treated 8 hrs post serum starvation measured after 16 hrs by Western blot analysis; type: cell-based
[24] = test system: Epidermal growth factor receptor (Homo sapiens), P00533 [UNDEFINED MUTATION]; experiment: Induction of EGFR exon 19 deletion mutant degradation in human HCC827 cells assessed as reduction in AKT phosphorylation up to 100 nM treated 8 hrs post serum starvation measured after 16 hrs by Western blot analysis; type: cell-based
[25] = test system: Epidermal growth factor receptor (Homo sapiens), P00533 [L858R]; experiment: Induction of EGFR L858R degradation in human H3255 cells assessed as reduction in ATK phosphorylation up to 100 nM treated 8 hrs post serum starvation measured after 16 hrs by Western blot analysis; type: cell-based
[26] = test system: Epidermal growth factor receptor (Homo sapiens), P00533 [UNDEFINED MUTATION]; experiment: Induction of EGFR exon 19 deletion mutant degradation in human HCC827 cells up to 100 nM treated 8 hrs post serum starvation measured after 16 hrs by Western blot analysis; type: cell-based
[27] = test system: Epidermal growth factor receptor (Homo sapiens), P00533 [L858R]; experiment: Induction of EGFR L858R degradation in human H3255 cells assessed as reduction in EGFR autophosphorylation up to 100 nM treated 8 hrs post serum starvation measured after 16 hrs by Western blot analysis; type: cell-based
[28] = test system: von Hippel-Lindau disease tumor suppressor/Epidermal growth factor receptor (Homo sapiens), P00533+P40337 [L858R]; experiment: Protac activity at VHL/EGFR L858R mutant in human H3255 cells assessed as induction of EGFR degradation at 1 to 10 uM treated 8 hrs post serum starvation measured after 16 hrs by Western blot analysis; type: cell-based; summary of the method: as §1
[29] = test system: von Hippel-Lindau disease tumor suppressor/Epidermal growth factor receptor (Homo sapiens), P00533+P40337 [L858R]; experiment: Protac activity at VHL/EGFR L858R mutant in human H3255 cells assessed as induction of EGFR degradation up to 500 nM treated 8 hrs post serum starvation measured after 16 hrs by Western blot analysis; type: cell-based; summary of the method: as §1
[30] = test system: von Hippel-Lindau disease tumor suppressor/Epidermal growth factor receptor (Homo sapiens), P00533+P40337 [UNDEFINED MUTATION]; experiment: Protac activity at VHL/EGFR exon 19 deletion mutant in human HCC827 cells assessed as induction of EGFR degradation at 1 to 10 uM treated 8 hrs post serum starvation measured after 16 hrs by Western blot analysis; type: cell-based; summary of the method: as §1
[31] = test system: von Hippel-Lindau disease tumor suppressor/Epidermal growth factor receptor (Homo sapiens), P00533+P40337 [UNDEFINED MUTATION]; experiment: Protac activity at VHL/EGFR exon 19 deletion mutant in human HCC827 cells assessed as induction of EGFR degradation up to 500 nM treated 8 hrs post serum starvation measured after 16 hrs by Western blot analysis; type: cell-based
[32] = test system: von Hippel-Lindau disease tumor suppressor/Epidermal growth factor receptor (Homo sapiens), P00533+P40337 [L858R]; experiment: Protac activity at VHL/EGFR L858R mutant in human H3255 cells assessed as reduction in EGFR autophosphorylation up to 10 uM treated 8 hrs post serum starvation measured after 16 hrs by Western blot analysis; type: cell-based
[33] = test system: von Hippel-Lindau disease tumor suppressor/Epidermal growth factor receptor (Homo sapiens), P00533+P40337 [UNDEFINED MUTATION]; experiment: Protac activity at VHL/EGFR exon 19 deletion mutant in human HCC827 cells assessed as reduction in EGFR autophosphorylation up to 10 uM treated 8 hrs post serum starvation measured after 16 hrs by Western blot analysis; type: cell-based
[34] = test system: von Hippel-Lindau disease tumor suppressor/Epidermal growth factor receptor (Homo sapiens), P00533+P40337 [UNDEFINED MUTATION]; experiment: Protac activity at VHL/EGFR exon 19 deletion mutant in human HCC827 cells assessed as reduction in AKT phosphorylation up to 10 uM treated 8 hrs post serum starvation measured after 16 hrs by Western blot analysis; type: cell-based
[35] = test system: von Hippel-Lindau disease tumor suppressor/Epidermal growth factor receptor (Homo sapiens), P00533+P40337 [L858R]; experiment: Protac activity at VHL/EGFR L858R mutant in human H3255 cells assessed as reduction in AKT phosphorylation up to 10 uM treated 8 hrs post serum starvation measured after 16 hrs by Western blot analysis; type: cell-based

With COc1cc2ncnc(Nc3ccc(F)c(Cl)c3)c2cc1OCCCN1CCN(CCC(=O)NCCOCCOCCOCCOCCOCCNc2cccc3c2C(=O)N(C2CCC(=O)NC2=O)C3=O)CC1 (configuration not stated) the Activity [1] was “Active”.

For COc1cc2ncnc(Nc3ccc(F)c(Cl)c3)c2cc1OCCCN1CCN(C(=O)CCCCCCCCCC(=O)N[C@H](C(=O)N2C[C@@H](O)C[C@@H]2C(=O)NCc2ccc(-c3scnc3C)cc2)C(C)(C)C)CC1, the Kd [2] was 9 nM, the Activity [3] was “Active” and the Kd [4] was 8.6 nM.

In the case of COc1cc2ncnc(Nc3ccc(F)c(Cl)c3)c2cc1OCCCN1CCN(C(=O)CCOCCOCCOCCOCCOCCC(=O)N[C@H](C(=O)N2C[C@H](O)C[C@H]2C(=O)NCc2ccc(-c3scnc3C)cc2)C(C)(C)C)CC1, the Activity [5] is reported as “inactive”.

In the case of COc1cc2ncnc(Nc3ccc(F)c(Cl)c3)c2cc1OCCCN1CCOCC1, the Activity [3] is reported as “Active”.

In the case of COc1cc2ncnc(Nc3ccc(F)c(Cl)c3)c2cc1OCCCN1CCN(C(=O)CCOCCOCCOCCC(=O)N[C@H](C(=O)N2C[C@H](O)C[C@H]2C(=O)NCc2ccc(-c3scnc3C)cc2)C(C)(C)C)CC1, the Activity [5] is reported as “inactive”.

With COc1cc2ncnc(Nc3ccc(F)c(Cl)c3)c2cc1OCCCN1CCN(C(=O)CCOCCC(=O)N[C@H](C(=O)N2C[C@H](O)C[C@H]2C(=O)NCc2ccc(-c3scnc3C)cc2)C(C)(C)C)CC1 the Activity [5] was “inactive”.

In the case of COc1cc2ncnc(Nc3ccc(F)c(Cl)c3)c2cc1OCCCN1CCN(C(=O)CCCCCCCCCC(=O)N[C@H](C(=O)N2C[C@H](O)C[C@H]2C(=O)NCc2ccc(-c3scnc3C)cc2)C(C)(C)C)CC1, the Kd [2] is reported as 12 nM, the DC50 [6] is reported as 3.3 nM and the Activity [7] is reported as “Non-Toxic”. For the same compound, the Activity [8] was “Active”, the Activity [9] was “Active” and the Activity [10] was “Non-Toxic”. The Activity [11] was “Active”, the Activity [12] was “Non-Toxic” and the Activity [13] was “Not Active”. The Activity [3] was “Active”, the Cmax [14] was 5000 nM and the Activity [15] was “Active”. For the same compound, the Activity [16] was “Active”, the Activity [17] was “Not Active” and the Activity [18] was “Active”. It also gave a DC50 [19] of 5 nM, a Kd [4] of 11 nM and a Cmax [20] of 1000 nM. The Activity [21] was “Active”.

With COc1cc2ncnc(Nc3ccc(F)c(Cl)c3)c2cc1OCCCN1CCN(CCC(=O)NCCOCCNc2cccc3c2C(=O)N(C2CCC(=O)NC2=O)C3=O)CC1 (configuration not stated) the Activity [1] was “Active”.

With COc1cc2ncnc(Nc3ccc(F)c(Cl)c3)c2cc1OCCCN1CCN(CCC(=O)NCCCCCCNc2cccc3c2C(=O)N(C2CCC(=O)NC2=O)C3=O)CC1 (configuration not stated) the Activity [1] was “Active”.

For COc1cc2ncnc(Nc3ccc(F)c(Cl)c3)c2cc1OCCCN1CCN(CCC(=O)NCCCCCCCCOc2cccc3c2C(=O)N(C2CCC(=O)N(C)C2=O)C3=O)CC1 (configuration not stated), the Kd [2] was 4.3 nM, the Activity [22] was “inactive” and the Activity [23] was “Active”. For the same compound, the Activity [24] was “Active”, the Activity [3] was “Active” and the Activity [25] was “Active”. For the same compound, the Activity [26] was “inactive”, the Activity [27] was “Active” and the Kd [4] was 3 nM.

For COc1cc2ncnc(Nc3ccc(F)c(Cl)c3)c2cc1OCCCCCOCCOCCC(=O)N[C@H](C(=O)N1C[C@H](O)C[C@H]1C(=O)NCc1ccc(-c2scnc2C)cc1)C(C)(C)C, the Activity [28] was “inactive”, the Activity [29] was “Active” and the Activity [30] was “inactive”. The Activity [31] was “Active”, the Activity [3] was “Active” and the Activity [32] was “Active”. For the same compound, the Activity [33] was “Active”, the Activity [34] was “Active” and the Activity [35] was “Active”.

Source: ChEMBL document CHEMBL4376874, “Discovery of Potent and Selective Epidermal Growth Factor Receptor (EGFR) Bifunctional Small-Molecule Degraders” (J Med Chem, 2020)
